Reference: the EternaBench riboswitch data

Tested on: MS2 coat protein
Assay: apparent Kd, MS2 coat protein; higher = weaker binding; RNA-MaP array; FMN 200 µM where present
In short: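 Stalled E. coli RNA polymerase transcribed the designs on Illumina sequencing-chip clusters. SNAP-549-labelled MS2 coat protein was titrated from 0.7 or 1.5 nM, doubling to 3 µM, without and then with constant ligand, in 100 mM Tris-HCl pH 7.5, 80 mM KCl, 4 mM MgCl2, BSA, DTT, yeast tRNA and Tween-20. Per-cluster binding curves were fitted to green signal normalised to red-channel RNA signal and control-cluster median Fmax. The apparent Kd is the median of the filtered fits.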

[1] = designed as: ON switch for flavin mononucleotide, no ligand
[2] = ligand present: flavin mononucleotide, designed as: ON switch for flavin mononucleotide
[3] = designed as: OFF switch for flavin mononucleotide, no ligand
[4] = ligand present: flavin mononucleotide, designed as: OFF switch for flavin mononucleotide

| Sequence | apparent Kd [1] [nM] | apparent Kd [2] [nM] | apparent Kd [3] [nM] | apparent Kd [4] [nM] |
| --- | --- | --- | --- | --- |
| GGACGUCACAUGAACAUGAGGAUCACCCAUGUAACUAGACAUGAGGAUAUGGUUCCUAAUUGGAACCAGAAGGCAUGGACGUCC | 224 | 33 | – | – |
| AGCGUACAAGCUAACAUGAGGAUCACCCAUGUGGUCUCAUGCGAGGAUAUCGGGAAGGAGGAUUCCGAGAAGGUGCGGUGAGCC | 182 | 43.8 | – | – |
| GUCGUGUGAGGAUAUGGAUAGACGCAGUGACAGUAAGCGACCUAGAAGGCACAUGAGGAUCACCCAUGUAUGUG | – | – | 45.5 | 84.1 |
| GCAGCUCCUGACAUGAGGAUCACCCAUGUUUAAUUAUUAAAUCAGGAUAUCCUCUCGAAACGAGAGGAGAAGGGAUAAGCUGCU | 4.83 | 5.33 | – | – |
| AUGGACGUCGUAGGAUAUGUAGGAUUCUCCUACAUGAGGAUCACCCAUGUUGACGUGGAGGACGGACAGAAGGACGGUGUCCAU | 7.22 | 4.8 | – | – |
| GUCUUCCUAGGAUAUACAUGAGGAUCACCCAUGUACAGUUUCGUCUUGGGAUACUCGCGUAGAAGGAGGUGGUU | – | – | 33.2 | 37.3 |
| UGUAAGAUGCAGAAGGUGUUAGCUAGAGCUACGACAUGAGGAUCACCCAUGUACUAGAAACAGUACAAGGAUAUGCAUCUUACG | 17.5 | 6.57 | – | – |
| UUUAAGUCAGGAUAUCGUUAAUUUAAUAAAUUAUUUUAAUUCGAGAAGGGACAUGAGGAUCACCCAUGUAAUUU | – | – | 33.2 | 48.6 |
| AGCCCUAAUGUCAGGAUAUGCAUCCUUAAUGGACGGCAGAAGGGACAUGAGGAUCACCCAUGUAAAUAGAAAUU | – | – | 34.8 | 146 |
| UUAAUAGUAGGAUAUACAUGAGGAUCACCCAUGUAGCAACUACAUUAAGGAACCUGAUGUAGAAGGACUCCCAG | – | – | 13.3 | 15.2 |
| CUAUUUAAGCAGAAGGCGUGGGAGAGAUUCACACGAGGAUAUGCGAUAACGGCGUAUGACAUGAGGAUCACCCAUGUACGUGCG | 5.83 | 4.91 | – | – |
| CUUUUGUGAGGAUAUUAGUAGUAAACAAACAAAAUUAUUACUGAGAAGGCACAUGAGGAUCACCCAUGUUCCUC | – | – | 39.7 | 637 |
| UGUCGGAGCAGAGGAUAUAUACAUGAGGAUCACCCAUGUAAAUGAAUGAGCUGGAAACAGCAUGUAUAGAAGGCUGCUCCGACA | – | – | 118 | 298 |
| AGAAAGUGAGGAUAUACAUGAGGAUCACCCAUGUAGAACGAGAGUUAUAAAAAUGGAAGUAGAAGGCGCAAAAG | – | – | 37.1 | 37.2 |
| UUUUUUUUUGUGAGGAUAUACUUUUUUUUUUUUUUGUAGAAGGCACAUGAGGAUCACCCAUGUUUUUUUUUCUC | – | – | 11.7 | 11.3 |
| AAGAAGUGAGGAUAUACAUGAACGAAAAAAAAAAAGAGCAUGUAGAAGGCACAUGAGGAUCACCCAUGUCAAAA | – | – | 28.5 | 27.3 |
| CGACUGUGAGGAUAUGGUGAGUAGUGCCUGAGCGCUGCUCACCAGAAGGCACAUGAGGAUCACCCAUGUAUAGC | – | – | 41.7 | 165 |
| AUGCUUUAUGUAGGAUAUGCAUACGGUACGUAUGCAGAAGGACAUGAGGAUCACCCAUGUAUAUUAUUAUUACAUAUCAUACAU | – | – | 26.6 | 377 |
| AAAAAACAUGAGGAUCACCCAUGUCGAAAGACGUGAGGAUAUGUACAGACUUCGGUCUGUACAGAAGGCAUGUCAA | 94 | 20.2 | – | – |

| Sequence | apparent Kd [1] [nM] | apparent Kd [2] [nM] | apparent Kd [3] [nM] | apparent Kd [4] [nM] |
| --- | --- | --- | --- | --- |
| GCCUUGUCAGGAUAUCCGCGCGGGUGGCGCAUGCACUGCGUGGAGAAGGGACAUGAGGAUCACCCAUGUGCGUA | – | – | 89.2 | 317 |
| AAUUAAUUAAUACAUGAGGAUCACCCAUGUAAUUAUUAGAUCAAGGAUAUCAGCUCGAUUAGAGCUGAGAAGGUGAUCACAUGU | 412 | 102 | – | – |
| UGUCGGAGCAGAGGAUAUUACAUGAGGAUCACCCAUGUAUGAACCAAUAGCUGGAAGCAGCAAUGUAAGAAGGCUGCUCCGACA | – | – | 12.2 | 137 |
| AGGCCGGGAGGAUAUCCAAUAUAUGACAUGAGGAUCACCCAUGUUUCCACUCGUACCUCCGGAGAAGGCCCGGCGA | – | – | 21.1 | 19.9 |
| GCCGUACAUGAGGAUCACCCAUGUCAGGAUAUUUAGCACUCGGAAUUUCCGAGAGGUCAAAGAAGGGACAUUGC | – | – | 17.5 | 26.9 |
| CCUCCCUGAGGAUAUCCACCCUCAUACAUGAGGAUCACCCAUGUUCAACCCUGGGUUCCCGGAGAAGGCAGAUUUC | – | – | 115 | 134 |
| ACGGCAAUCGCAGGAUAUGGUUACAUGAGGAUCACCCAUGUCUAGGGUCUAAUUAGGUAUAACUACCAGAAGGGCGAAGGCCUA | – | – | 53.5 | 66 |
| GCGUUUGUAUCACAUGUAUUACAUGAGGAUCACCCAUGUUACUAGGAUAUGUAUUAGUAUUUUCAACAGAAGGAGUAAGAACGC | – | – | 18.8 | 23.5 |
| AAGAAACAUGAGGAUCACCCAUGUAAAUAAAUCUCAGGAUAUCGUACAUGGAAGAUCUAACGAGAAGGGAGAAGAA | 137 | 140 | – | – |
| CGGCAAUGACGAGGAUAUAGACAUGAGGAUCACCCAUGUAACAGUAUUACAGGGCGUCUUCUCGGCUAGAAGGCGUUCUAUGCC | – | – | 59.4 | 62.6 |
| UUGGCGACGUAGAAGGGUGACAUGAGGAUCACCCAUGUGCCGAUAUUCCUCGAGAUAUGUCGGCCACAGGAUAUACGUGCCAUC | 51.8 | 98.6 | – | – |
| UAACCAGUCCAGAAGGUGACGUCUGAAACUAGUCAAGGAUAUGGGUUGGUCCACGGUCGGCUACAUGAGGAUCACCCAUGUACC | 32.8 | 8.33 | – | – |
| ACAAGAUCAGGAUAUACAUGAGGAUCACCCAUGUUUAUCAAAAAAAAACUUUCUUUAUGUAGAAGGGAUCUUGU | – | – | 13.8 | 13.6 |
| GUGCUACAGCGGCGCACGAGACAUGAGGAUCACCCAUGUGACAGAAGGGACUUGUUAAAGGUAGGUCAGGAUAUGUCUUAAAAG | 291 | 81.4 | – | – |
| UCACGUCGCCAAGGAUAUACCCGAAGAUCCAUGGUAGAAGGUGGUGACAUGAGGAUCACCCAUGUCCGCGCGGACAAGUGUGCU | – | – | 66 | 14.7 |
| ACCUCGUCAGGAUAUCCUAUUAAUUGUUUCAUAUUUACUAUGGAGAAGGGACAUGAGGAUCACCCAUGUUGGUC | – | – | 53.3 | 57.8 |
| ACCGACACUUACAUGAGGAUCACCCAUGUGUGUAAUCGGACACAGGAUAUCCAUGGUAAGUAUCGGGAGAAGGGUGGAAAGAAA | 88.9 | 233 | – | – |
| GGUACUCAAAGAGUACCAAUACGAACAUGAGGAUCACCCAUGUAGGAUAUGCUACUCAAAGAGUAGCAGAAGGACAUGUCCCUA | – | – | 13.1 | 35.2 |
| GGUGCGUAUGUGAGGAUAUGCUGGUCCUUGGAUCAGCAGAAGGCACAUGAGGAUCACCCAUGUGGUGUCGUCCC | – | – | 426 | 21.1 |

| Sequence | apparent Kd [1] [nM] | apparent Kd [2] [nM] | apparent Kd [3] [nM] | apparent Kd [4] [nM] |
| --- | --- | --- | --- | --- |
| CGUUUUCACAUUUUAGUGUUUUAUACAGAAGGCCAUACACAUGAGGAUCACCCAUGUCAGGAAUUGGAGGAUAUGUUAUUGACG | 5.92 | 4.85 | – | – |
| AAUAACAGAGGAUAUACUAUUUUAUGUGUUUGUUGUUUUGAACAUGAGGAUCACCCAUGUAGAAGGCUGAGUAA | – | – | 27.9 | 30.3 |
| AAAACAUGAGGAUCACCCAUGUAAAGAACGGUUAAUAGAAGUGAGGAUAUACUAAAUUUUAGGUAGUAGAAGGCACUGGGUACA | 21.5 | 22.5 | – | – |
| AUGGACGCAGGAUAUACAUGAGGAUCACCCAUGUUAGGGUUGUGAGUAGGAAGGGAAGGUAGAAGGGCGAGAGU | – | – | 120 | 141 |
| GACAGCGACACAGGAUAUGUCAAUUUUACAUGAGGAUCACCCAUGUCCGAAGCAGAAGGGUGAUCGCGCGCAAACUAAGCCAUG | 80.5 | 70.5 | – | – |
| GGUUGUCAUCGUCAUCCUUUCGGUACAUGAGGAUCACCCAUGUAGGAUAUGCUGCGCUCGGUGUGGCAGAAGGGCGUGUGUGUU | – | – | 23.8 | 40.3 |
| AUAAUGUAAGGAUAUCAGUCGACUAGCUUCGGCUAGUCGACUGAGAAGGUACAUGAGGAUCACCCAUGUGUUUC | – | – | 37.7 | 209 |
| AAAAUACAUGAGGAUCACCCAUGUUAGGAUAUCCAAGGCCUGACCCUCAAGGUCAGGCGGAGAAGGGAUGUGGU | – | – | 50.4 | 51.3 |
| AUCUAGUCAGGAUAUCGUACAAUAUGGAAAACAUAGAGGUACGAGAAGGGACAUGAGGAUCACCCAUGUAAAAC | – | – | 36.2 | 38 |
| CGCCCGUAAGGAUAUACAUGAGGAUCACCCAUGUCGGUAACCGAAGGGCGAUACCUUUGUAGAAGGUACUGCGU | – | – | 14.8 | 13.7 |
| AGAAACUACGAGAAGGACAUAUGAUUAAGACUAAACAUGAGGAUCACCCAUGUAGGAUAUCGUAGUUUCAGGAUCGUGAGAUCA | – | – | 7.27 | 20.1 |
| AGCUAAGAGUUAAUUGUGACAGUGAGAAGGCAAUAGUUUGUGACCGACAUGAGGAUCACCCAUGUUGAGGAUAUCACUAGCUAC | – | – | 6.83 | 19.4 |
| GUAGCUACAUGAGGAUCACCCAUGUAGGAUAUCGCUAUUGUAAUCAUGUUACAUGAUUACAAUAGCGAGAAGGACGUGAGCUAC | – | – | 8.39 | 8.7 |
| GUACAGUAGUGAGGAUAUACGAGAUCGAUAGAUCGGCGAUCCAAUUAUACAUGAGGAUCACCCAUGUAGAAGGCACUUCUGUAC | – | – | 8.37 | 66.9 |
| AUUAAACAUGAGGAUCACCCAUGUCAACAAAGUCGAGGAUAUGGGCAAAUAAAAUAUGAACCAGAAGGCGAAUAAU | 213 | 38.2 | – | – |
| GGUACCCUGGUUCUUCAAAAUACAUGAGGAUCACCCAUGUACUAGGAUAUCGCGCGAACCCUCGCUGAGAAGGAGUCGAUGGGC | – | – | 22 | 23.4 |
| AAAUAACAUGUAGGAUAUCCAGCAUUGACCAUCGGAGAAGGACAUGAGGAUCACCCAUGUACCGAUACAAUGGAAUAAGGGAAU | – | – | 16 | 17.9 |
| AGCUAGUCAGGAUAUACGAACAUGUCAAAAGACGUGAAAGGACAUGAGGAUCACCCAUGUAGAAGGGACUAGCA | – | – | 21.4 | 46.9 |
